Most compounds without a hit are left out; they make up all but 2.3% or so of the library.
DNMT1 block = inhibitors of human DNMT1 | P26358 | DNMT1 molecular beacon, Hinp1I cleavage, fluorescence | inhibition (reported as % activation of signal), % at 10 µM | actives 0.83% (n = 360,000); in the data active means inhibition above about 50%
Rpn11 inh = inhibitors of human proteasome Rpn11; inhibition, % at 20 µM; actives 0.59% (n = 360,000); O00487; human 26S proteasome, Ub4-pepOG fluorescence polarization; 20S core pre-blocked with epoxomicin;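 active means inhibition at 20 µM, scaled to each plate's controls, above about 33%, limit read from the data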
Target sequence (O00487 whole entry, looked up): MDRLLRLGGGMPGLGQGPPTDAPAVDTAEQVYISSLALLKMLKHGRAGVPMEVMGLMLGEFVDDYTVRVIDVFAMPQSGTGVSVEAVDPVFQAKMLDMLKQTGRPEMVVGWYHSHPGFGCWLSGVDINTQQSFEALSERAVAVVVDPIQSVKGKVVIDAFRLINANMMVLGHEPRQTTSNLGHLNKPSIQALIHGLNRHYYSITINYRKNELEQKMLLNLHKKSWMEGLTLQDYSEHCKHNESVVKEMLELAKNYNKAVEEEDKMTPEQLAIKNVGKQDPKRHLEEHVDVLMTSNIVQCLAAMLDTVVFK
SUMO1-SIM PPI = alters human SUMO1 binding to SIM partners; AID 602429; actives 0.33% (n = 360,000); P63165; SUMO1 binding to a labelled peptide, TR-FRET, 1 h; inhibition, % at 20 µM; in the data active means inhibition above about 37%
Scp1 inh = inhibitors of human Scp-1 phosphatase | Q9GZU7 | Recombinant Scp1, phosphopeptide, malachite green phosphate absorbance | inhibition, % at 20 µM | actives 0.88% (n = 340,000) | AID 493091;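 active means inhibition above about 50% at 20 µM, limit read from the data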
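Material – SCP-1 phosphatase catalytic domain, residues 76-261 · Buffer or medium – Acidic Tris acetate buffer with magnesium and detergent · Also added – Phospho 17-mer peptide substrate · Compound – single 20 µM dose, 1% DMSO · Times – 45 min room-temperature reaction, 5 min colour, 30 min stabiliser · Technique – Phosphate-binding colour reagent, absorbance read at 630 nm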
STEP block = blocks human striatal-enriched tyrosine phosphatase; recombinant STEP, OMFP fluorogenic substrate, fluorescence; inhibition, % at 20 µM; actives 0.25% (n = 360,000);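 active means inhibition at 20 µM, scaled per plate between control wells, above about 37%, limit read from the data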
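material = STEP tyrosine phosphatase | reagent = fluorogenic phosphatase substrate OMFP at 25 µM final | doses = single compound dose of 20 µM, 1% DMSO final | schedule = 20 min reaction, room temperature, in the dark | measured by = fluorescence, 480/540 nm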
LMPTP block = LMPTP (human) inhibition | inhibition, % at 20 µM | recombinant LMPTP-A, OMFP fluorogenic substrate, fluorescence intensity | actives 0.22% (n = 360,000);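 active means compounds that cut the enzyme signal by at least half of the control window in the single-dose screen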
Target sequence (P24666 whole entry, looked up): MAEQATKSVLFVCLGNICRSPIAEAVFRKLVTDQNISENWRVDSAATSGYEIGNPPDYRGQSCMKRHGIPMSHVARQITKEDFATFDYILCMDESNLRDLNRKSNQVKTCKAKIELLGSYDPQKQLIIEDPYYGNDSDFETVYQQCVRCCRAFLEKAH
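test system = LMPTP-A | amount = 0.625 nM LMPTP-A final | reagent = fluorogenic phosphatase substrate OMFP at 400 µM final | incubation = 50 min at room temperature | benchmarks = no-enzyme low control, uninhibited high control | medium = Bis-Tris pH 6.0, DTT, detergent | signal = fluorescence intensity of OMFP turnover product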
Scp1 confirm = Scp-1 (human) inhibition, single-dose confirmed; shares compounds with Scp1 inh; recombinant SCP-1 catalytic domain, phosphate release, malachite green absorbance; inhibition, % at 20 µM; actives 61% (n = 2,500)
MG interference = interferes with malachite green readout, flagging false Scp-1 hits; shares compounds with Scp1 inh; Colorimetric interference counterscreen, malachite green absorbance 630 nm; apparent inhibition (interference), % at 20 µM; 2,500 tested, under 10 active; AID 540313;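 further: compounds added after enzyme reaction finished so only phosphate colour detection is probed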
Scp1 DSF = validation of human Scp-1 inhibitors by thermal shift binding | shares compounds with Scp1 inh | Recombinant SCP1, Sypro Orange thermal shift Tm | thermal shift relative to vanadate control, % at 40 µM | actives 25% (n = 1,500);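 active means substances whose mean melting-temperature shift, as a percentage of the reference inhibitor's shift, reaches about 5.3%, limit read from the data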
Hits are given with their value; - = inactive; . = no result shown.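 How the source made its calls, unless noted: active means inhibition of at least 30% at 20 µM; inactive means the rest.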

SMILES | DNMT1 block | Rpn11 inh | SUMO1-SIM PPI | Scp1 inh | STEP block | LMPTP block | Scp1 confirm | MG interference | Scp1 DSF
COc1ccc(OC)c(NC(=O)Cc2coc3cc(C)cc(C)c23)c1 | - | - | - | - | - | - | . | . | .
Cn1cnc(C(=O)N2CCc3ccccc3C2)c1C(=O)N1CCc2ccccc2C1 | - | - | - | 95.3 | - | - | 83.3 | - | -
CCS(=O)(=O)c1ccc2oc(SCC(=O)NC(C)C3CC4CCC3C4)nc2c1 (stereo unspecified) | - | - | - | - | - | - | . | . | .
CC(=O)Nc1ccc(-n2nnnc2SCC(=O)Nc2cccc(NC(=O)c3ccco3)c2)cc1 | - | - | - | 55.3 | - | - | 30.2 | - | -
N=c1c(S(=O)(=O)c2ccc(Cl)cc2)cc2c(=O)n3ccccc3nc2n1Cc1ccco1 | - | - | - | 52 | - | - | - | - | .
O=C(CCS(=O)(=O)c1ccc(Br)cc1)Nc1ccc(Br)cc1F | - | - | - | 56 | - | - | 54 | - | -
O=c1/c(=C/c2ccco2)sc2nc(-c3ccccc3Br)nn12 | - | - | - | - | - | - | . | . | .
CCc1sc(C(=O)Nc2cccc(-n3cnnn3)c2)cc1C | - | - | - | - | - | - | . | . | .
CC(C)c1ccc(OC(=O)c2cccc(S(=O)(=O)N3CCN(C)CC3)c2)cc1 | - | - | - | 95.6 | - | - | 86.2 | - | -
N#Cc1c(SCC(=O)Nc2cccc(C(F)(F)F)c2)sc2c(O)cc(=O)[nH]c12 | - | - | - | 54 | - | - | 34 | - | 8.1
C[N+]1(CCCOC(=O)C2(c3ccccc3)CCCC2)CCOCC1 | - | - | - | 74 | - | - | 37 | - | -
C=CCOCCN1C(=O)C2C3C=CC(C2C1=O)C1C2C(=O)N(CCOCC=C)C(=O)C2C31 (stereo unspecified) | - | - | - | 61 | - | - | 72 | - | -
Cc1csc(NC(=O)CSc2sc3c(O)cc(=O)[nH]c3c2C#N)n1 | - | - | - | 68 | - | - | 53 | - | 12
Cc1ccc(S(=O)(=O)N2CCCC2C(=O)OCc2ccco2)cc1 (stereo unspecified) | - | - | - | 77.0 | - | - | 69.2 | - | -
COc1ccc(CCN2CC(C(=O)OC(C)C(=O)Nc3cccc(Cl)c3)CC2=O)cc1OC (stereo unspecified) | - | - | - | - | - | - | - | - | .
CCC(C)C1Nc2ccc(C(=O)NCCc3ccc(OC)c(OC)c3)cc2NC1=O (stereo unspecified) | - | - | - | - | - | - | - | - | .
CCOc1ccc(NC(=O)CN(C)C(=O)c2ccc(N3CCCCC3)c([N+](=O)[O-])c2)cc1OCC | - | - | - | - | - | - | . | . | .
COc1ccc(OCC(=O)N2CCCC(CO)(CCOc3ccccc3)C2)cc1 (stereo unspecified) | - | - | - | - | - | - | . | . | .
CN(C)N=Nc1ccc(S(N)(=O)=O)cc1 | - | - | - | - | - | - | . | . | .
N#C/C(=C\c1ccc(OCc2ccc(C(=O)O)cc2)cc1)C(=O)NCc1ccccc1 | - | - | - | 91 | - | - | 81 | - | -
COCCCn1c(=NC(=O)c2ccccc2)c(C#N)cc2c(=O)n3cccc(C)c3nc21 | - | - | - | - | - | - | . | . | .
Cc1cccc(C(=O)NC2CCN(C(=O)NCc3ccccc3)CC2)c1 | - | - | - | 75.2 | - | - | 60.1 | - | -
C=CCN1C(=O)C(=O)N(CC(=O)NCC(=O)Nc2ccc(F)c(F)c2F)C1=O | - | - | - | - | - | - | - | - | .
CN1CCN(S(=O)(=O)c2cccc(C(=O)Oc3ccc(C(C)(C)C)cc3)c2)CC1 | - | - | - | - | - | - | . | . | .
CCSc1nnc(NC(=O)CSc2sc3c(O)cc(=O)[nH]c3c2C#N)s1 | 77 | 59 | - | 77 | - | 62 | 49 | - | 13
CCOc1ccc(-n2c(SCC(N)=O)nc3c(c2=O)SCC3)cc1 | - | - | - | - | - | - | . | . | .

Assay outcomes deposited in PubChem BioAssay by Sanford-Burnham Center for Chemical Genomics.
